From ChEMBL document CHEMBL4393700, “Novel resveratrol-based flavonol derivatives: Synthesis and anti-inflammatory activity in vitro and in vivo” (Eur J Med Chem, 2019)
Active and inactive are the calls of the source. No cut-off for these calls is given here.

Experiments:
RAW264.7 [1] = experiment: Cytotoxicity against LPS-stimulated mouse RAW264.7 cells at 20 uM pretreated for 1 hr followed by LPS stimulation and measured after 24 hrs by MTT assay; conditions: raw264.7, 24 h
RAW264.7 [2] = experiment: Antiinflammatory activity in mouse RAW264.7 cells assessed as reduction in LPS-induced IL-6 production pretreated for 1 hr followed by LPS stimulation and measured after 24 hrs by ELISA; type: functional, cell-based
How it was run: (§1)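 RAW264.7 seeded 6×10^4 cells/well, cultured 24 h; 1 h pretreatment at 10, 5, 2.5, 1.25 or 0.625 µM, then LPS 0.5 µg/mL for 24 h. IL-6 and TNF-α in conditioned medium quantified by ELISA.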

RAW264.7 [3] = experiment: Antiinflammatory activity in mouse RAW264.7 cells assessed as inhibition of LPS-induced NO production at 10 uM pretreated for 1 hr followed by LPS stimulation and measured after 24 hrs by Griess reagent based assay; type: functional, cell-based
How it was run: (§2)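 RAW264.7 in DMEM/10% FBS with penicillin-streptomycin, 37 °C, 5% CO2; seeded 6×10^4 cells/well, grown 24 h, pretreated 1 h with test agent (10 µM screen; 10, 5, 2.5, 1.25, 0.625 µM for concentration series), then LPS 0.5 µg/mL for 24 h. Supernatant nitrite measured with Griess reagent.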

RAW264.7 [4] = experiment: Antiinflammatory activity in mouse RAW264.7 cells assessed as reduction in LPS-induced NO production pretreated for 1 hr followed by LPS stimulation and measured after 24 hrs by Griess reagent based assay; type: functional, cell-based
How it was run: as §2

RAW264.7 [5] = experiment: Antiinflammatory activity in mouse RAW264.7 cells assessed as reduction in LPS-induced TNF alpha production pretreated for 1 hr followed by LPS stimulation and measured after 24 hrs by ELISA; type: functional, cell-based
How it was run: as §1

Compound | Activity (RAW264.7 [1]) | inhibition (RAW264.7 [3]) | also measured
COc1cc(/C=C/c2ccc(OCc3ccccc3)cc2)c(-c2cc(=O)c3cc(OC)ccc3o2)c(OC)c1 | Non-Toxic | – | –
CCOc1ccc(/C=C/c2cc(OC)cc(OC)c2-c2oc3ccc(OC)cc3c(=O)c2O)cc1 | Non-Toxic | – | –
COc1ccc(/C=C/c2cc(OC)cc(OC)c2-c2oc3cc(C)ccc3c(=O)c2O)cc1 | Non-Toxic | – | –
COc1ccc(/C=C/c2cc(OC)cc(OC)c2-c2oc3ccc(OC)cc3c(=O)c2O)cc1 | – | Active | Activity (RAW264.7 [2]): Dose-dependent effect; IC50 (RAW264.7 [2]): 2370 nM; Activity (RAW264.7 [4]): Dose-dependent effect; IC50 (RAW264.7 [4]): 1780 nM; Activity (RAW264.7 [5]): Dose-dependent effect; IC50 (RAW264.7 [5]): 5 µM
CCOc1ccc(/C=C/c2cc(OC)cc(OC)c2-c2oc3ccccc3c(=O)c2O)cc1 | – | Active | –
COc1ccc(/C=C/c2cc(OC)cc(OC)c2-c2oc3ccc(Br)cc3c(=O)c2O)cc1 | – | Active | –
COc1ccc(/C=C/c2cc(OC)cc(OC)c2-c2cc(=O)c3cc(F)ccc3o2)cc1 | – | Active | –
